Compound activity as filed in PubChem BioAssay.
CSN deneddyl inh – blocks human CSN-mediated cullin deneddylation; inhibition, % at 12.5 µM; AID 651999; 0.38% of 360,000 active; Q92905; Purified CSN, SCF-Nedd8-OG deneddylation, fluorescence polarization;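 active = pattern-corrected inhibition above about 35%, with an unprinted fluorescence ratio check between 0.5 and 1.5, limit read from the data, passing the limit was not always enough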;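 note: 0% = enzyme with substrate and 100% = substrate without enzyme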
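Test system: Human Csn5 produced in HEK293T cells | Compound: 12.5 µM single point | Times: 90 min, room temperature | Signal: Fluorescence polarization readout | Read-out basis: % inhibition of substrate cleavage by Csn5 | Controls: no-enzyme wells high, enzyme-with-substrate wells low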
ARFGAP1 inhibitor – inhibits rat ARF GTPase activating protein 1; Q62848; Arfgap1-stimulated ARF1 GTP hydrolysis, GDP FP detection; inhibition, % at 16.5 µM; 0.26% of 360,000 active; AID 651572;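 active = inhibition above a per-plate limit, mean inhibition of low control wells plus 3 SD, cut at about 25% in these data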;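 note: 0% = DMSO wells with enzyme and 100% = wells lacking Arfgap1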
Target sequence (Q62848 1-136 limits assumed): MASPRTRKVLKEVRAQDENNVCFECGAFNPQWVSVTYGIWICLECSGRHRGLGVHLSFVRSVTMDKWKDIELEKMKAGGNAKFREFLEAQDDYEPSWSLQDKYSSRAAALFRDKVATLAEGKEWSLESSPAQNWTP
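Material – truncated rat Arfgap1 GAP domain · Buffer or medium – HEPES-based buffer, pH 7.5 · Reagent – human ARF1(Δ1-17)-GTP substrate · Dosing – 16.5 µM single point, 1.26% DMSO · Schedule – GTP hydrolysis reaction 2 h at 25 °C · Technique – GDP detection by fluorescence polarization · Benchmarks – No-Arfgap1 wells (100%) versus DMSO full-reaction wells (0%) · Repeats – single replicate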
ASAP1 inh – blocks human ASAP1-stimulated Arf1 GTP hydrolysis; Q9ULH1; GDP FP detection; inhibition, % at 16.5 µM; 0.19% of 360,000 active; AID 624377; in the data active = inhibition above about 25%;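 note: 0% = vehicle with enzyme and substrate and 100% = no enzyme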
HNF4A DNA FP – change in binding of human HNF4 alpha to DNA; HNF4a-FITC DNA binding, fluorescence polarization, 1 h; activity change, % at 10 µM; 0.3% of 360,000 active; in the data active = activity change above about 30%, passing the limit was not always enough
Target sequence (P41235 whole entry, looked up): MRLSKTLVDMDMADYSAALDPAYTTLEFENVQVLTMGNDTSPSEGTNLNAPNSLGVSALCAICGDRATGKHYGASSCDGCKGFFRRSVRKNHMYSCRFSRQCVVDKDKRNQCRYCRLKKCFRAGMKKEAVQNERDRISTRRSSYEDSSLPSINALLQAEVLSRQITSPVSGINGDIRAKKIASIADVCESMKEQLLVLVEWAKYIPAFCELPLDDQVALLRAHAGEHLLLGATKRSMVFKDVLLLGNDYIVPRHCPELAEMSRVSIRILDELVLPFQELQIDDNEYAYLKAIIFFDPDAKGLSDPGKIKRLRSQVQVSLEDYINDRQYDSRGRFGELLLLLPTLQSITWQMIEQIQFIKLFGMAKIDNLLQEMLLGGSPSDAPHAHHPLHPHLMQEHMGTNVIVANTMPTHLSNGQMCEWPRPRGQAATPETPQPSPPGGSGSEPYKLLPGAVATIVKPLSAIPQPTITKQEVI
CSN deneddyl val – validation of inhibitors of human CSN-mediated cullin deneddylation. Csn5 deneddylation of SCF-Nedd8OG, fluorescence polarization, 90 min. shares compounds with CSN deneddyl inh. 62% of 540 active. AID 720654. inhibition, % at 16.6 µM; in the data active = inhibition above about 50%;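 note: 0% = DMSO with enzyme and 100% = no enzyme wells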
MMP-2 counter – blocks human MMP-2 in a CSN deneddylation counter-screen | shares compounds with CSN deneddyl inh | recombinant MMP-2, FRET substrate fluorescence, 60 min | inhibition, % at 16.6 µM | 33% of 540 active | AID 720655;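 active = corrected plate-normalized z-score of 5 or more, or -5 or less, or inhibition of 15% or more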;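 note: plate controls were DMSO wells with enzyme for no effect and buffer wells lacking MMP-2 for full effect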
Thrombin cntr – thrombin (bovine) inhibition, counter-screen for CSN hits; bovine thrombin cleavage of Ub4-pepOG, fluorescence polarization; inhibition, % at 16.6 µM; AID 720656; shares compounds with CSN deneddyl inh; 49% of 540 active;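 active = inhibition at or above a set limit, with a fluorescence interference ratio between 0.5 and a set maximum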
* = called active by the depositor; nt = no result shown. Most compounds without a hit are left out; they make up all but 0.95% or so of the library.

SMILES	CSN deneddyl inh	ARFGAP1 inhibitor	ASAP1 inh	HNF4A DNA FP	CSN deneddyl val	MMP-2 counter	Thrombin cntr
COc1ccc(OCCCC(=O)OCC(=O)NNC(=O)c2ccc([N+](=O)[O-])cc2)cc1	6	18	-4	-3	nt	nt	nt
C/C(=N/Nc1ccc([N+](=O)[O-])cc1)c1c[nH]c2ccccc12	43*	13	13	70*	69*	3	22*
CCOC(=O)C1=C(C)NC(=O)NC1C (stereo not drawn)	6	0	-9	3	nt	nt	nt
Cc1ccc(OCC(=O)Nc2sc3c(c2C#N)CC(C)(C)NC3(C)C)cc1	5	4	-12	3	nt	nt	nt
O=c1oc(/C=C/c2ccc([N+](=O)[O-])s2)nc2ccccc12	50*	nt	nt	9	189*	1	25*
c1ccc(Nc2nc(-c3ccncc3)nc3ccccc23)cc1	4	8	-6	1	nt	nt	nt
O=C1/C(=C/c2ccco2)Oc2c1ccc(O)c2CN1CCCCC1	42*	3	8	-25	nt	-23	-60
O=Cc1cn(-c2ccccc2)nc1-c1cc2cc(O)ccc2oc1=O	84*	0	-11	-10	-19	5	15
COC(=O)c1sc2cc(C(F)(F)F)cnc2c1-c1ccccc1	0	-7	-10	2	nt	nt	nt
O=C(O)c1cccc(-c2ccc(/C=c3/sc4nc5ccccc5n4c3=O)o2)c1	129*	-10	7	38*	-45	19*	78*
COC(=O)c1c(NC(=O)COC(=O)c2ccc(NC(=O)CC#N)cc2)sc2c1CCCCC2	57*	-5	4	-4	42	7	13
Oc1c(C=NCc2ccc(F)cc2)[nH]c2ccc(Br)c(Cl)c12	nt	7	-11	nt	nt	nt	nt
CS(=O)(=O)N1CCN(C(=O)COc2ccc3ccccc3c2)CC1	-4	2	2	11	nt	nt	nt
COC1=C/C(=C/c2c(N)n3nc(-c4ccc(C)cc4)sc3nc2=O)C=CC1=O	78*	5	-6	60*	nt	6	76*
Cn1cc(CCOCc2ccc(Br)cc2)c2ccccc21	nt	9	-9	nt	nt	nt	nt
O=C1c2ccccc2C(=O)C1c1ccnc2ccccc12	6	-4	24	9	nt	nt	nt
CN(C)c1ccc(/C=C/C=C2/SC(=S)N(c3ccccc3)C2=O)cc1	38*	8	20	57*	67*	-10	35*
CC1C=CC=CC=CC=CC=CC=CC=CC(OC2OC(C)C(O)C(N)C2O)CC2OC(O)(CC(O)CC(O)C(O)CCC(O)CC(O)CC(=O)OC(C)C(C)C1O)CC(O)C2C(=O)O (stereo not drawn)	39*	nt	nt	-11	78*	-1	15*
COc1nc(N)nc2nc[nH]c12	3	13	-14	3	nt	nt	nt
O=C1NC(=S)S/C1=C/c1ccc(OC(=O)c2ccco2)cc1	41*	-10	-10	44*	69*	19*	36*
Cn1cccc1/C=C1\SC(=Nc2ccccc2)NC1=O	1	-10	1	1	nt	nt	nt
O=C(Nc1ccc(C2=NCCN2)cc1)c1ccc(C(=O)Nc2ccc(C3=NCCN3)cc2)c([N+](=O)[O-])c1	117*	27*	3	76	-40	86*	-1
COc1ccccc1N1N=C(c2ccc([N+](=O)[O-])cc2)CC1c1ccccc1 (stereo not drawn)	38*	19	-1	47*	107*	0	25*
CCOC(=O)/C(=C/c1ccc(N2CCC(c3ccccc3)=N2)cc1)C(C)=O	40*	nt	nt	29	189*	-71*	-32
C#CCOCCOCCOCCNc1nc(N2CCN(C(=O)[C@H](CCC(=O)O)n3cc(CN)nn3)CC2)nc(N2CCN(C(=O)[C@H](CCCCN)n3cc([C@@H](N)CC(N)=O)nn3)CC2)n1	2	-5	-5	1	nt	nt	nt
SMILES	CSN deneddyl inh	ARFGAP1 inhibitor	ASAP1 inh	HNF4A DNA FP	CSN deneddyl val	MMP-2 counter	Thrombin cntr
COC(=O)[C@@H](Cc1ccc(O)cc1)NC(=O)[C@H]1O[C@@H](n2cnc3c(=O)[nH]c(N)nc32)[C@H](O)[C@@H]1O	nt	-7	7	nt	nt	nt	nt
CCN(CC)c1ccc(/C=C2\SC(N)=NC2=O)cc1	68*	-11	-7	126	131*	-33*	78*
Cc1cc(C)nc(NN2C(=O)/C(=C/c3ccc(O)cc3)SC2=S)n1	92*	nt	nt	94*	46	-13	83*
O=C(Nc1ccc(Nc2ccncc2)cc1)c1ccc([N+](=O)[O-])cc1	-2	-14	17	3	nt	nt	nt
CCS(=O)(=O)c1nn2c(N)c(/C=C3/C=CC(=O)C(OC)=C3)c(=O)nc2s1	44*	13	-7	31	55*	5	52*
O=C(O)CCCN1C(=O)/C(=C/c2ccc(-c3nc4ccccc4s3)o2)SC1=S	122*	0	-7	51*	nt	1	-13
Cc1ccn2c(=O)nc(SCC(=O)N3CCCCCC3)nc2c1	5	-7	4	-4	nt	nt	nt
CC(O)CN(CC(C)O)c1ccc2c(c1)Cc1cc([N+](=O)[O-])ccc1-2 (stereo not drawn)	58*	14	10	94	38	4	82*
O=C(N/N=C/c1ccc(C(=O)O)cc1)C(=O)N1CCCCCC1	-1	-4	-3	-2	nt	nt	nt
Cc1c(N2C(=O)/C(=C/c3ccc(N(C)C)cc3)N(C)C2=S)c(=O)n(-c2ccccc2)n1C	61*	-11	-1	55*	37	-4	74*
O=C(O)c1cc(-c2ccc3c(c2)OCCO3)n[nH]1	110	6	2	-1	nt	nt	nt
Cc1ccc(-n2ncc(N(C)C)c(Cl)c2=O)cc1	-1	-6	18	-1	nt	nt	nt
CCC(=O)Nc1ccc(C(=O)COC(=O)c2nc3nccc(C)n3n2)cc1	44*	-10	4	-43	nt	15	10
CCNc1ccc(Br)cc(C(=O)/C=C/c2ccc3c(c2)OCO3)c1=O	47*	-4	17	-11	71*	-3	24*
O=[N+]([O-])c1ccc(N2N=C(c3ccccc3)CC2c2ccccc2O)cc1 (stereo not drawn)	56*	0	-5	86*	51*	-7	59*
Cc1ccc(S(=O)(=O)/N=C2/NC(=O)/C(=C\c3cc(Br)cc(Br)c3O)S2)cc1	147*	nt	nt	80*	-72	-80*	-84
CC(=NNC(=O)c1ccncc1)c1ccccc1O	2	-4	-3	-3	nt	nt	nt
COc1cc(C)c2c(c1C=O)Oc1c(c(C)c(O)c3c1C(O)OC3=O)OC2=O (stereo not drawn)	38*	-34	-29	-47	50	13	8
CCCc1cc(=O)[nH]c(SCC(=O)N2CCN(S(=O)(=O)c3ccccc3)CC2)n1	-3	8	-3	0	nt	nt	nt
